From ChEMBL document CHEMBL4177755, “Combating Drug-Resistant Fungi with Novel Imperfectly Amphipathic Palindromic Peptides” (J Med Chem, 2018)

Assays:
[1] = tested on: Salmonella typhimurium; assay: Antibacterial activity against Salmonella typhimurium ATCC 14028 after 24 hrs; assay type: functional, Salmonella enterica subsp. enterica serovar Typhimurium; conditions: Salmonella enterica, ATCC 14028, 24 h
Summary of the method: (§1)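 Broth microdilution. Mid-log bacteria in MHB at a final (0.5−1) × 10^5 CFU/mL were mixed with equal volumes of peptide serially diluted in 0.2% BSA. Plates were incubated 24 h at 37 °C and read at A492. MIC is the lowest concentration inhibiting 95% of growth. Each test was repeated at least 3 times.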

[2] = Antibacterial activity against Salmonella pullorum ATCC 7913 after 24 hrs; assay type: functional, Salmonella enterica subsp. enterica serovar Pullorum; conditions: Salmonella enterica, ATCC 7913, 24 h; summary of the method: as §1
[3] = tested on: Staphylococcus aureus; assay: Antibacterial activity against methicillin-resistant Staphylococcus aureus ATCC 4330 after 24 hrs; assay type: functional; conditions: ATCC 4330, 24 h
Summary of the method: (§2)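 Modified NCCLS broth microdilution. Mid-log bacteria at (0.5−1) × 10^5 CFU/mL in MHB were mixed 1:1 with peptide serially diluted in 0.2% BSA and incubated 24 h at 37 °C. Absorbance was read at 492 nm; MIC is the lowest concentration inhibiting 95% of growth. At least 3 repeats.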

[4] = tested on: Staphylococcus epidermidis; assay: Antibacterial activity against Staphylococcus epidermidis ATCC 12228 after 24 hrs; assay type: functional; conditions: ATCC 12228, 24 h; summary of the method: as §1
[5] = tested on: Staphylococcus aureus; assay: Antibacterial activity against Staphylococcus aureus ATCC 25923 after 24 hrs; assay type: functional; conditions: ATCC 25923, 24 h; summary of the method: as §2
[6] = tested on: Escherichia coli; assay: Bactericidal activity against Escherichia coli ATCC 25922; assay type: functional; conditions: read-out: MBC99.9
Summary of the method: (§3)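 Wells from the 24 h, 37 °C MHB microdilution plates (bacteria at a final (0.5−1) × 10^5 CFU/mL; peptide diluted in 0.2% BSA) were plated on agar and incubated overnight. MBC is the lowest concentration killing >99.9% of cells. Each test was reproduced at least 3 times.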

[7] = tested on: Escherichia coli; assay: Bactericidal activity against Escherichia coli 1005; assay type: functional; conditions: read-out: MBC99.9; summary of the method: as §3
[8] = tested on: Staphylococcus aureus; assay: Bactericidal activity against methicillin-resistant Staphylococcus aureus ATCC 4330; assay type: functional; conditions: read-out: MBC99.9
Summary of the method: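 Bacteria at (0.5−1) × 10^5 CFU/mL in MHB were exposed to serially diluted peptide (0.2% BSA) for 24 h at 37 °C, then 50 μL aliquots were plated on agar overnight. MBC is the lowest concentration killing >99.9% of cells. At least 3 repeats.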

[9] = tested on: Staphylococcus epidermidis; assay: Bactericidal activity against Staphylococcus epidermidis ATCC 12228; assay type: functional; conditions: read-out: MBC99.9; summary of the method: as §3
[10] = tested on: Staphylococcus aureus; assay: Bactericidal activity against Staphylococcus aureus ATCC 25923; assay type: functional; conditions: read-out: MBC99.9; summary of the method: as §3
[11] = tested on: Candida albicans; assay: Antifungal activity against Candida albicans cgmcc 2.2086 after 48 hrs by broth microdilution method; assay type: functional; conditions: cgmcc 2.2086, 48 h
Summary of the method: (§4)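 Modified CLSI M27-A2 broth microdilution. Yeast at (0.5−1) × 10^3 CFU/mL in MOPS-buffered RPMI 1640 was mixed 1:1 with peptide serially diluted in 0.2% BSA and incubated 48 h at 28 °C. Absorbance was read at 492 nm; MIC is the lowest concentration inhibiting 95% of growth. Triplicate, three biological replicates.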

[12] = tested on: Candida albicans; assay: Antifungal activity against Candida albicans SP3931 after 48 hrs by broth microdilution method; assay type: functional; conditions: SP3931, 48 h; summary of the method: as §4
[13] = tested on: Candida albicans; assay: Antifungal activity against Candida albicans SP3903 after 48 hrs by broth microdilution method; assay type: functional; conditions: SP3903, 48 h; summary of the method: as §4
[14] = tested on: Candida albicans; assay: Antifungal activity against Candida albicans SP3902 after 48 hrs by broth microdilution method; assay type: functional; conditions: SP3902, 48 h; summary of the method: as §4
[15] = tested on: Candida albicans; assay: Antifungal activity against Candida albicans SP3876 after 48 hrs by broth microdilution method; assay type: functional; conditions: SP3876, 48 h; summary of the method: as §4
[16] = tested on: Candida albicans; assay: Antifungal activity against fluconazole-resistant Candida albicans 56214 after 48 hrs by broth microdilution method; assay type: functional; conditions: Candida albicans, 56214, 48 h; summary of the method: as §4
[17] = tested on: Candida albicans; assay: Antifungal activity against fluconazole-resistant Candida albicans 17546 after 48 hrs by broth microdilution method; assay type: functional; conditions: Candida albicans, 17546, 48 h; summary of the method: as §4
[18] = tested on: Candida albicans; assay: Fungicidal activity against Candida albicans cgmcc 2.2086 after 96 hrs; assay type: functional; conditions: cgmcc 2.2086, 96 h, read-out: MFC99.9
Summary of the method: (§5)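 After the 48 h, 28 °C broth microdilution in MOPS-buffered RPMI 1640 (inoculum (0.5−1) × 10^3 CFU/mL), 50 μL from each well was plated on YM agar for a further 48 h at 28 °C. MFC is the lowest concentration killing at least 99.9% of cells. Triplicate, three biological replicates.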

[19] = tested on: Pichia kudriavzevii; assay: Fungicidal activity against Candida krusei cgmcc 2.1857 after 96 hrs; assay type: functional; conditions: cgmcc 2.1857, 96 h, read-out: MFC99.9
Summary of the method: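 Wells from the 48 h, 28 °C RPMI 1640/MOPS microdilution plates were plated on YM agar and incubated a further 48 h at 28 °C. MFC is the lowest concentration killing at least 99.9% of cells. Run in triplicate with three biological replicates.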

[20] = tested on: Erythrocyte; assay: Hemolytic activity in human RBC after 1 hr; assay type: ADME, cell-based
Summary of the method: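 Fresh human erythrocytes, diluted 10-fold in PBS pH 7.4, were mixed with equal volumes of peptide and held 1 h at 37 °C. After centrifugation at 1000g, supernatant hemoglobin was read at 576 nm. PBS set 0% and 0.1% Triton X-100 set 100% lysis. MHC is the concentration causing 10% hemolysis. At least three experiments were run, each in technical triplicate.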

[21] = tested on: Candida albicans; assay: Antifungal activity against Candida albicans cgmcc 2.2086 in presence of KCl by broth dilution method; assay type: functional
[22] = tested on: Candida albicans; assay: Antifungal activity against Candida albicans cgmcc 2.2086 in presence of MgCl2 by broth dilution method; assay type: functional
[23] = tested on: Candida albicans; assay: Antifungal activity against Candida albicans cgmcc 2.2086 in presence of FeCl3 by broth dilution method; assay type: functional
[24] = tested on: Candida albicans; assay: Antifungal activity against Candida albicans cgmcc 2.2086 in presence of 12.5% human heat-inactivated serum by broth dilution method; assay type: functional
[25] = tested on: Candida albicans; assay: Antifungal activity against Candida albicans 58288 after 48 hrs by broth microdilution method; assay type: functional; conditions: Candida albicans, 58288, 48 h; summary of the method: as §4
[26] = tested on: Candida albicans; assay: Fungicidal activity against Candida albicans 58288 after 96 hrs; assay type: functional; conditions: Candida albicans, 58288, 96 h; read-out: MFC99.9; summary of the method: as §5
[27] = Cytotoxicity against mouse RAW264.7 cells assessed as cell viability at 2 to 64 uM after 24 hrs by MTT assay relative to control; assay type: cell-based; conditions: read-out: Activity
Summary of the method: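 MTT viability assay. RAW264.7 or HEK293T cells at (1.0−2.0) × 10^5 per well were exposed to a peptide concentration series for 24 h at 37 °C in 5% CO2. MTT was then added at 0.5 mg/mL final for 4 h; formazan was dissolved in DMSO and read at 570 nm. Results average three independent trials.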

[28] = tested on: Escherichia coli; assay: Antibacterial activity against Escherichia coli ATCC 25922 after 18 hrs in presence of NaCl by broth dilution method; assay type: functional; conditions: ATCC 25922, 18 h
[29] = tested on: Escherichia coli; assay: Antibacterial activity against Escherichia coli ATCC 25922 after 18 hrs in presence of NH4Cl by broth dilution method; assay type: functional; conditions: ATCC 25922, 18 h
[30] = tested on: Escherichia coli; assay: Antibacterial activity against Escherichia coli ATCC 25922 after 18 hrs in presence of MgCl2 by broth dilution method; assay type: functional; conditions: ATCC 25922, 18 h

CC[C@H](C)[C@H](NC(=O)CN)C(=O)NCC(=O)N[C@@H](C)C(=O)N[C@H](C(=O)N[C@@H](CC(C)C)C(=O)N[C@@H](CCCCN)C(=O)N[C@H](C(=O)N[C@@H](CC(C)C)C(=O)N[C@H](C(=O)N[C@H](C(=O)NCC(=O)N[C@@H](CC(C)C)C(=O)N1CCC[C@H]1C(=O)N[C@@H](C)C(=O)N[C@@H](CC(C)C)C(=O)N[C@H](C(=O)N[C@@H](CO)C(=O)N[C@@H](Cc1c[nH]c2ccccc12)C(=O)N[C@H](C(=O)N[C@@H](CCCCN)C(=O)N[C@@H](CCCNC(=N)N)C(=O)N[C@@H](CCCCN)C(=O)N[C@@H](CCCNC(=N)N)C(=O)N[C@@H](CCC(N)=O)C(=O)N[C@@H](CCC(N)=O)C(N)=O)[C@@H](C)CC)[C@@H](C)CC)[C@@H](C)O)[C@@H](C)O)C(C)C)C(C)C [MELITTIN]
8 µM: MIC95 [12] | MIC95 [17] | MFC [18]
1 µM: MIC95 [1] | MIC95 [3] | MBC [8] | MBC [9]
0.25 µM: HC10 [20]
0.5 µM: MIC95 [4]
2 µM: MIC95 [2] | MBC [6] | MBC [7] | MIC95 [14]
4 µM: MIC95 [5] | MBC [10] | MIC95 [11] | MIC95 [13] | MIC95 [15] | MIC95 [16] | MFC [19] | MIC [21] | MIC [22] | MIC [23] | MIC95 [25] | MFC [26]
32 µM: MIC [24]

H-RRIRIIIRIRR-NH2
8 µM: MBC [10]
> 128 µM: HC10 [20]
1 µM: MIC95 [13] | MIC95 [15] | MIC95 [16]
2 µM: MIC95 [2] | MIC95 [11] | MIC95 [12] | MIC95 [14] | MIC95 [17] | MFC [18] | MFC [19] | MIC [30] | MIC [21] | MIC [22] | MIC [23] | MIC [24] | MIC95 [25] | MFC [26]
4 µM: MIC95 [1] | MIC95 [3] | MIC95 [4] | MIC95 [5] | MBC [6] | MBC [7] | MBC [8] | MBC [9] | MIC [28] | MIC [29]
> 85%: viability at 24 h, up to 64 µM [27]
